Two compounds from ChEMBL document CHEMBL5230166, “Novel quinoline-piperazine hybrids: the design, synthesis and evaluation of antibacterial and antituberculosis properties” (RSC Med Chem, 2023) can be followed below.

Data set [1] concerns HepG2. In words: Cytotoxicity against human HepG2 cells assessed as inhibition of cell growth upto 32 ug/ml. Conditions: dose < 32 µg/ml. Format: toxicity, cell-based. A digest of the protocol: (§1)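 MTT proliferation assay on HEK293 (normal embryonic kidney) or HepG2 (liver cancer) cells. Cells are seeded at 10000 cells/well and adhered at 37 °C, 5% CO₂. Compounds are tested at 64 to 1 µg/mL (143 to 4.6 µM) in triplicate, with a DMSO vehicle control. Incubation is 48 h, followed by MTT (1 mg/mL) for 3 h at 37 °C.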

Data set [2] concerns Staphylococcus epidermidis. In words: Antibacterial activity against clinical isolate methicillin resistant Staphylococcus epidermidis AB 735 assessed as inhibition of bacterial growth incubated for 22 to 24 hrs. Format: functional. Conditions: time 22-24 hrs.
Data set [3] deals with A549. Briefly: Cytotoxicity against human A549 cells assessed as cell viability at 143 uM relative to control. The note with it: a549, 143 µM.
For a further data set, the system named is Enterococcus faecium. In words: Antibacterial activity against Enterococcus faecium ATCC 49624 assessed as inhibition of bacterial growth incubated for 22 to 24 hrs. Format: functional. Conditions: time 22-24 hrs. The method in brief:
(§2)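 Broth MIC referenced to an earlier protocol. Inocula come from mid-log cultures sub-cultured on soybean casein digest agar, adjusted to McFarland (~10⁸ CFU/mL), then diluted to ~10⁵ CFU/mL. Compounds and controls are serially diluted from 64 to 0.03 µg/mL. Tested in triplicate, read after 22–24 h at 37 °C. MIC is the lowest concentration with no visible growth.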

Data set [4] can be described thus: Cytotoxicity against human A549 cells assessed as inhibition of cell growth at 64 ug/ml relative to control. Format: toxicity, cell-based. Conditions: at 64 µg/mL, read-out: Activity. The method in brief:
(§3)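 MTT proliferation assay. A549 cells are seeded at 10000 cells/well and allowed to adhere at 37 °C, 5% CO₂. Compounds are added at 64 to 1 µg/mL (143 to 4.6 µM) in triplicate, with a DMSO vehicle control. Incubation is 24 h, then MTT (1 mg/mL) is added for 3 h at 37 °C.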

In data set [5] the test system is HEK293. In words: Cytotoxicity against HEK293 cells assessed as inhibition of cell growth upto 64 ug/ml. Format: toxicity, cell-based. The note with it: human, dose < 64 µg/ml.
The subject of a further data set is Moraxella catarrhalis. Briefly: Antibacterial activity against Moraxella catarrhalis ATCC 25238 assessed as inhibition of bacterial growth incubated for 22 to 24 hrs. Format: functional. The note with it: time 22-24 hrs. A digest of the protocol: as §2
Data set [6] relates to Mycolicibacterium smegmatis. In words: Antibacterial activity against Mycobacterium smegmatis ATCC 607 assessed as inhibition of bacterial growth incubated for 2 days by CLSI protocol based broth microdilution method. Format: functional. Conditions: ATCC 607, 48 h, time 2 day. The method in brief:
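CLSI broth microdilution in Middlebrook 7H9 with 10% ADC. Compounds are dissolved in DMSO at 4.0 mg/mL (stock) and serially diluted from 64 to 0.015 µg/mL. Inoculum is ~10⁵ CFU/mL, checked by plating on 7H11 agar. Rifampin and levofloxacin are positive controls; drug-free broth with DMSO is the negative control. Growth inhibition is read after 2 days at 37 °C as MIC.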
Background: Dilution methods test growth across graded concentrations, often in twofold steps.

Data set [7] concerns HepG2. Briefly: Cytotoxicity against human HepG2 cells assessed as cell viability at 143 uM relative to control. Conditions: hepg2, 143 µM.
Data set [8] concerns A549. In words: Cytotoxicity against human A549 cells assessed as inhibition of cell growth upto 32 ug/ml. The note with it: dose < 32 µg/ml. Format: toxicity, cell-based. A digest of the protocol: as §3
The subject of a further data set is Escherichia coli. Briefly: Antibacterial activity against clinical isolate Escherichia coli AB 117 assessed as inhibition of bacterial growth incubated for 22 to 24 hrs. Format: functional. Conditions: time 22-24 hrs.
Data set [9] in a line: Cytotoxicity against human HepG2 cells assessed as inhibition of cell growth at 64 ug/ml relative to control. Format: toxicity, cell-based. The note with it: at 64 µg/mL, read-out: Activity. A digest of the protocol: as §1
In data set [10] the test system is Staphylococcus aureus. In words: Antibacterial activity against methicillin resistant Staphylococcus aureus ATCC 33591 assessed as inhibition of bacterial growth incubated for 22 to 24 hrs. Format: functional. The note with it: time 22-24 hrs. A digest of the protocol:
(§4)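 Broth microdilution MIC. Strains were subcultured on Soybean Casein Digest Agar, and inocula were taken from mid-log culture, adjusted to McFarland (~10⁸ CFU/mL), then diluted to ~10⁵ CFU/mL. Serial dilutions ran from 64 to 0.03 µg/mL. Plates were incubated 22–24 h at 37 °C, in triplicate. MIC was the lowest concentration with no visible growth.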

The test system of data set [11] is Mycobacterium tuberculosis. In words: Antibacterial activity against Mycobacterium tuberculosis H37Rv ATCC 25618 assessed as inhibition of bacterial growth incubated for 2 days by CLSI protocol based broth microdilution method. Format: functional. Conditions: H37Rv ATCC 25618, 48 h, time 2 day.
In data set [12] the test system is HEK293. Briefly: Cytotoxicity against HEK293 cells assessed as cell viability at 143 uM relative to control. The note with it: human, hek293, 143 µM.
Another data set concerns Enterococcus faecalis. In words: Antibacterial activity against vancomycin resistant Enterococcus faecalis ATCC 700802 assessed as inhibition of bacterial growth incubated for 22 to 24 hrs. Format: functional. Conditions: time 22-24 hrs. A digest of the protocol:
as §4

In a further data set the test system is Klebsiella pneumoniae. In words: Antibacterial activity against clinical isolate Klebsiella pneumoniae AB 356 assessed as inhibition of bacterial growth incubated for 22 to 24 hrs. Format: functional. Conditions: time 22-24 hrs.
The test system of data set [13] is Staphylococcus aureus. Briefly: Antibacterial activity against methicillin sensitive Staphylococcus aureus ATCC 29213 assessed as inhibition of bacterial growth incubated for 22 to 24 hrs. Format: functional. Conditions: time 22-24 hrs. The method in brief:
as §2

In another data set the test system is Pseudomonas aeruginosa. Briefly: Antibacterial activity against clinical isolate Pseudomonas aeruginosa AB 645 assessed as inhibition of bacterial growth incubated for 22 to 24 hrs. Format: functional. The note with it: time 22-24 hrs.
Another data set concerns Acinetobacter baumannii. In words: Antibacterial activity against clinical isolate Acinetobacter baumannii BAA 747 assessed as inhibition of bacterial growth incubated for 22 to 24 hrs. Format: functional. The note with it: time 22-24 hrs.

SMILES strings stand for the structures. Converted amounts (≈) assume the structure as drawn. A value given as a limit tells only on which side of the number the result lay.

What is called MIC is the lowest concentration found to suppress growth. Broadly, the viability is a read-out of living cells in per cent, often relative to untreated cells. Turning to `COc1cc(CN2CCN(S(=O)(=O)c3ccccc3F)CC2)nc2ccc(F)cc12`, the Activity entry with HepG2 [1], with HEK293 [5] and with A549 [8] was “Non-Toxic” each time. For the same compound, the MIC is 16 µg/mL (≈ 36.9 µM) in data set [2]; 0.5 µg/mL (≈ 1.15 µM) in the data set with Enterococcus faecium; 0.03 µg/mL (≈ 0.0692 µM) with Moraxella catarrhalis; 0.5 µg/mL (≈ 1.15 µM) in [6]; 16 µg/mL (≈ 36.9 µM) with Escherichia coli; 0.06 µg/mL (≈ 0.138 µM) in the data set with Staphylococcus aureus [10]. Also, the MIC in data set [11] is 1 µg/mL (≈ 2.31 µM); in the data set on Enterococcus faecalis it was 2 µg/mL (≈ 4.61 µM); with Klebsiella pneumoniae, greater than 64 µg/mL; with Staphylococcus aureus [13], 0.5 µg/mL (≈ 1.15 µM); in the data set on Pseudomonas aeruginosa it was greater than 64 µg/mL; in the data set on Acinetobacter baumannii it was greater than 64 µg/mL. The results for the viability with A549 [3], with HepG2 [7] and with HEK293 [12] were 88.6%, 91.8% and 99.5%, respectively. Also, the inhibition at 64 ug/ml in data set [4] and in [9] was less than 12% throughout.
For `COc1ccc2nc(CN3CCN(S(=O)(=O)c4ccccc4F)CC3)cc(OC)c2c1`, the Activity entry in the data set on HepG2 [1], with HEK293 [5] and in the data set with A549 [8] was “Non-Toxic” each time. The MIC in [2] stood at 32 µg/mL (≈ 71.8 µM); in the data set with Enterococcus faecium it was 2 µg/mL (≈ 4.49 µM); with Moraxella catarrhalis it was 0.06 µg/mL (≈ 0.135 µM); in data set [6], 0.031 µg/mL (≈ 0.0696 µM); in the data set on Escherichia coli it was 8 µg/mL (≈ 18 µM); in the data set with Staphylococcus aureus [10] it was 8 µg/mL (≈ 18 µM). Besides, the MIC in [11] was 0.063 µg/mL (≈ 0.141 µM); in the data set with Enterococcus faecalis, 1 µg/mL (≈ 2.24 µM); in the data set with Klebsiella pneumoniae, greater than 64 µg/mL; with Staphylococcus aureus [13], 0.03 µg/mL (≈ 0.0673 µM); with Pseudomonas aeruginosa it was greater than 64 µg/mL; in the data set on Acinetobacter baumannii, greater than 64 µg/mL. Also, the viability in the data set on A549 [3] came out at 91.1%; with HepG2 [7], 97.7%; with HEK293 [12], 100.8%. The inhibition at 64 ug/ml in data set [4] and in data set [9] was less than 12% each time.
